Experimental data from ChEMBL document CHEMBL2046270, “The cis-4-amino-L-proline residue as a scaffold for the synthesis of cyclic and linear endomorphin-2 analogues” (J Med Chem, 2012).

Columns and labels:
[1] = molecular target: Kappa-type opioid receptor (Homo sapiens, UniProt P41145); assay: Displacement of [3H]-U69593 from human kappa opioid receptor expressed in CHO cells after 60 mins by scintillation counting; assay type: cell-based
In short: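 Recombinant CHO cell membranes incubated 60 min at room temperature with 3 nM [3H]U69593 and varying ligand concentrations; nonspecific binding with 10 μM naloxone. Rapid filtration, liquid scintillation counting. Ki by Cheng–Prusoff; four independent experiments, each in duplicate.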

[2] = molecular target: Delta-type opioid receptor (Homo sapiens, UniProt P41143); assay: Displacement of [3H]-DPDPE from human delta opioid receptor expressed in HN9.10 cells after 3 hrs by scintillation counting; assay type: cell-based
In short: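 Membranes from transfected HN9.10 cells expressing MOR or DOR, in 50 mM Tris pH 7.4 with bacitracin, bestatin, captopril, PMSF, BSA. 50 μg membrane with 10 concentrations of test compound and 1.0 nM [3H]DAMGO (MOR) or [3H]DPDPE (DOR); nonspecific with 10 μM naloxone. 25 °C, 3 h, duplicate; GF/B filtration, scintillation counting; Ki by Cheng–Prusoff.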

[3] = molecular target: Mu-type opioid receptor (Cavia porcellus) (UniProt P97266); assay: Agonist activity at mu opioid receptor in Hartley guinea pig ileum assessed as inhibition of electrically-stimulated muscle contraction at 1 uM after 3 mins; assay type: functional, tissue-based
In short: (§1)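 Transmurally stimulated tissue (0.1 Hz; 2.0 ms pulses MVD, 0.4 ms GPI; supramaximal voltage) from male ICR mice (25−30 g) or male Hartley guinea pigs (150−400 g; ileum longitudinal muscle-myenteric plexus), in 37 °C oxygenated Krebs bicarbonate (Mg-free for MVD), tension 0.5 g MVD / 1 g GPI. Agonist in contact 3 min, then washout; percent inhibition of contraction at single concentration.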

[4] = molecular target: Delta-type opioid receptor (Mus musculus) (UniProt P32300); assay: Agonist activity at delta opioid receptor in ICR mouse vas deferens assessed as inhibition of electrically-stimulated muscle contraction at 1 uM after 3 mins; assay type: functional, tissue-based; in short: as §1
Delta-type opioid receptor (Mus musculus), sequence (P32300 whole entry): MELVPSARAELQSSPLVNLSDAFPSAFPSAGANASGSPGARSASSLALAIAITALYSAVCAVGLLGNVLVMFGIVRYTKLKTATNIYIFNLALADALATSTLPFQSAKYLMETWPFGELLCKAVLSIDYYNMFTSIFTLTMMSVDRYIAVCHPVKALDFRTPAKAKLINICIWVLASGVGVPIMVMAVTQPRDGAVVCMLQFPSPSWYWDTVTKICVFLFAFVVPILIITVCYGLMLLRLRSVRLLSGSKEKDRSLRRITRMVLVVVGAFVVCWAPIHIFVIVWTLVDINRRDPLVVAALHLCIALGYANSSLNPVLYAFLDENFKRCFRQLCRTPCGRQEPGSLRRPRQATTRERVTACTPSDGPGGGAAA

Kappa-type opioid receptor, sequence (P41145 whole entry): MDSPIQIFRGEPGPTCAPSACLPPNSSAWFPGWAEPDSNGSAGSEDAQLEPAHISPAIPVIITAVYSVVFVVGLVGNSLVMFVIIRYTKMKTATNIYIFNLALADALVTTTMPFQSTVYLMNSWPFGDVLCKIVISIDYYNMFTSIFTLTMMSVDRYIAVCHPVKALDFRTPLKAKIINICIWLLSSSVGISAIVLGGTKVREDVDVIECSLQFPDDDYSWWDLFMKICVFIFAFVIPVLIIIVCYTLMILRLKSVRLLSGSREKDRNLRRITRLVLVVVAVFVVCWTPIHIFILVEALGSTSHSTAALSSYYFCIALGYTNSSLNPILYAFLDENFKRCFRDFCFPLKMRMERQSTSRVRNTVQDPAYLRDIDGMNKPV
Delta-type opioid receptor, sequence (P41143 whole entry): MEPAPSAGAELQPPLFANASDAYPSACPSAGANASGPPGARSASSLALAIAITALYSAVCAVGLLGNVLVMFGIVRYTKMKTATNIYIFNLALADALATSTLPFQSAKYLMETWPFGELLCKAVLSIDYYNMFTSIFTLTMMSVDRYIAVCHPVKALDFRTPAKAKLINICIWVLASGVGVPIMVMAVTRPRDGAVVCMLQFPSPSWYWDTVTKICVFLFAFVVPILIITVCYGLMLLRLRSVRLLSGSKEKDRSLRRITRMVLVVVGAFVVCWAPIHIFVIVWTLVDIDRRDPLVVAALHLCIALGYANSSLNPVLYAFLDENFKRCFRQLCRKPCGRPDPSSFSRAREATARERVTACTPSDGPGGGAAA
Mu-type opioid receptor (Cavia porcellus), sequence (P97266 whole entry): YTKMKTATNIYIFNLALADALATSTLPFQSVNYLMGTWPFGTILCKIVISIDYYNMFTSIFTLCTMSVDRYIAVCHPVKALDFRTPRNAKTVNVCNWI

| SMILES | Ki [1] | Ki [2] | inhibition [3] [%] | inhibition [4] [%] |
| --- | --- | --- | --- | --- |
| N[C@@H](Cc1ccc(O)cc1)C(=O)N1C[C@@H]2C[C@H]1C(=O)N[C@@H](Cc1ccccc1)C(=O)N[C@@H](Cc1ccccc1)C(=O)N2 | Not Active | Not Active | 1.4 | 0 |
| Br.NC(=O)[C@H](Cc1ccccc1)NC(=O)[C@H](Cc1ccccc1)NC(=O)[C@@H]1C[C@H](N)CN1C(=O)[C@@H](N)Cc1ccc(O)cc1 | Not Active | Not Active | – | 20 |
| Br.N[C@H]1C[C@@H](C(=O)N[C@@H](Cc2ccccc2)C(=O)N[C@@H](Cc2ccccc2)C(=O)O)N(C(=O)[C@@H](N)Cc2ccc(O)cc2)C1 | Not Active | – | 0 | 3.6 |
